ChEMBL document CHEMBL1681705, “Optimisation of ITK inhibitors through successive iterative design cycles” (Bioorg Med Chem Lett, 2011)

What was measured:
[1] = target: Mitogen-activated protein kinase 14 (Homo sapiens) (UniProt Q16539); experiment: Inhibition of SAPK2a at 1 uM
[2] = target: T1, Cytoplasmic tyrosine-protein kinase BMX (Homo sapiens) (UniProt P51813); experiment: Inhibition of Bmx at 0.1 uM; values are per cent of control
T1 sequence (whole entry): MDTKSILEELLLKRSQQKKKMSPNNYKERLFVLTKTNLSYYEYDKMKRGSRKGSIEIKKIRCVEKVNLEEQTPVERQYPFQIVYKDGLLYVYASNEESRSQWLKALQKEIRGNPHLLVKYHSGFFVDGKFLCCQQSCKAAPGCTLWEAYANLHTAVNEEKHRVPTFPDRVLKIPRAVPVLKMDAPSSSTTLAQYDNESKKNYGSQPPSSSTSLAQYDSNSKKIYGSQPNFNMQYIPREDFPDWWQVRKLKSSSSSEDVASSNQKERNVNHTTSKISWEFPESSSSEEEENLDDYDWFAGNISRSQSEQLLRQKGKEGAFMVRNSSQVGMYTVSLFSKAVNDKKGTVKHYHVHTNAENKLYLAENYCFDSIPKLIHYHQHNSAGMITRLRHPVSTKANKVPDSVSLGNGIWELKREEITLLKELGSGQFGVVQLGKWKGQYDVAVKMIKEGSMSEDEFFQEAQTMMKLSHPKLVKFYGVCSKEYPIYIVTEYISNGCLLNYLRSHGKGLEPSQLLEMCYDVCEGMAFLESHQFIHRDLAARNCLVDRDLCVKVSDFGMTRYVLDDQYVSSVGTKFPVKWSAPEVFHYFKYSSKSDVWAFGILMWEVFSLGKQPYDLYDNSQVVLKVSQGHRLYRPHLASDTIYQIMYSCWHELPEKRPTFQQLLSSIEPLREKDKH

[3] = target: Ribosomal protein S6 kinase alpha-4 (Homo sapiens) (UniProt O75676); experiment: Inhibition of MSK2 at 1 uM
Sequence of Ribosomal protein S6 kinase alpha-4 (Homo sapiens) (O75676 whole entry, looked up): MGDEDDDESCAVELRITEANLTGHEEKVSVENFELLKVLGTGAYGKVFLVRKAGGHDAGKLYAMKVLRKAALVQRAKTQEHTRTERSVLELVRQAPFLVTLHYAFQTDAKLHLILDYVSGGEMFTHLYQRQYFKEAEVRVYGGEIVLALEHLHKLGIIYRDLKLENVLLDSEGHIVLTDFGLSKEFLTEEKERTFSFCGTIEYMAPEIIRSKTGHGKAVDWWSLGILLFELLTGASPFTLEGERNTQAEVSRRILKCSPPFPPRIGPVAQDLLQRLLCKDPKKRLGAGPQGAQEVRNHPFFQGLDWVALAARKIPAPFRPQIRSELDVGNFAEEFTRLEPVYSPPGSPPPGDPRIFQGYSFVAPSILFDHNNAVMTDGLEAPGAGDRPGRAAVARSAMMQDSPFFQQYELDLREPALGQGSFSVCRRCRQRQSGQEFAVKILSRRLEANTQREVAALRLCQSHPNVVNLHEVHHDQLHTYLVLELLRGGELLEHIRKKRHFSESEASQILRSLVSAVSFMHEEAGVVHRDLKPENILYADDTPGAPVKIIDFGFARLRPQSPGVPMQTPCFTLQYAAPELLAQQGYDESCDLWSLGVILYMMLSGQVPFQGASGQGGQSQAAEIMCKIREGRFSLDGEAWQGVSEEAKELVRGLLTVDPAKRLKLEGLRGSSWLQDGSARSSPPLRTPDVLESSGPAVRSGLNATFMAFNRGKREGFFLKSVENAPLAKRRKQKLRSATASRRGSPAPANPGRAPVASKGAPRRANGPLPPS
In short: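 Single-point screen within a 108-kinase selectivity panel. Each kinase was tested with inhibitor at 0.1 and 1.0 micromolar, and activity was recorded as percent inhibition.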

[4] = target: Serine/threonine-protein kinase SIK1 (Homo sapiens) (UniProt P57059); experiment: Inhibition of SIK at 0.1 uM; values are per cent of control
Sequence of Serine/threonine-protein kinase SIK1 (Homo sapiens) (P57059 whole entry): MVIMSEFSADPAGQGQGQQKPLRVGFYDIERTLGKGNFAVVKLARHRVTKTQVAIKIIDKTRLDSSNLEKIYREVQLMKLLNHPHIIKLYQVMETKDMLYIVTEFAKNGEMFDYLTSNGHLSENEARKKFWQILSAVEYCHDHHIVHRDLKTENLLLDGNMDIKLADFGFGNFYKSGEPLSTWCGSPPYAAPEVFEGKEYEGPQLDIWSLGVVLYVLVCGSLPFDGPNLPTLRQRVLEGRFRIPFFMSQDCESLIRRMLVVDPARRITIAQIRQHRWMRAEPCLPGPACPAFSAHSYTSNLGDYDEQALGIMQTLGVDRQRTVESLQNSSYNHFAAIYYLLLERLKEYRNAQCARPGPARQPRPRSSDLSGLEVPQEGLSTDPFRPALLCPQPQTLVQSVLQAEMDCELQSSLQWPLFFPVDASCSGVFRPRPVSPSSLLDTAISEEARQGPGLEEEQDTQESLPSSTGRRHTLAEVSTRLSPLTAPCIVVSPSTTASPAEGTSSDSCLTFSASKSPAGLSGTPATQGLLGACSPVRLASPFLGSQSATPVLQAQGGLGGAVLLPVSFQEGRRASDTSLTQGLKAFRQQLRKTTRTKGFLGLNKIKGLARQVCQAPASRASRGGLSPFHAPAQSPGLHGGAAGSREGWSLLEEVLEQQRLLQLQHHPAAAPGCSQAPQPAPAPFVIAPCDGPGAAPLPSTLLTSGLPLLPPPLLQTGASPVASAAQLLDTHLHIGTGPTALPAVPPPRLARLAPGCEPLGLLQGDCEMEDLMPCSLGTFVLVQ

[5] = target: T2, Ephrin type-A receptor 3 (Homo sapiens) (UniProt P29320); experiment: Inhibition of EphA3 at 0.1 uM; values are per cent of control
T2 sequence (whole entry): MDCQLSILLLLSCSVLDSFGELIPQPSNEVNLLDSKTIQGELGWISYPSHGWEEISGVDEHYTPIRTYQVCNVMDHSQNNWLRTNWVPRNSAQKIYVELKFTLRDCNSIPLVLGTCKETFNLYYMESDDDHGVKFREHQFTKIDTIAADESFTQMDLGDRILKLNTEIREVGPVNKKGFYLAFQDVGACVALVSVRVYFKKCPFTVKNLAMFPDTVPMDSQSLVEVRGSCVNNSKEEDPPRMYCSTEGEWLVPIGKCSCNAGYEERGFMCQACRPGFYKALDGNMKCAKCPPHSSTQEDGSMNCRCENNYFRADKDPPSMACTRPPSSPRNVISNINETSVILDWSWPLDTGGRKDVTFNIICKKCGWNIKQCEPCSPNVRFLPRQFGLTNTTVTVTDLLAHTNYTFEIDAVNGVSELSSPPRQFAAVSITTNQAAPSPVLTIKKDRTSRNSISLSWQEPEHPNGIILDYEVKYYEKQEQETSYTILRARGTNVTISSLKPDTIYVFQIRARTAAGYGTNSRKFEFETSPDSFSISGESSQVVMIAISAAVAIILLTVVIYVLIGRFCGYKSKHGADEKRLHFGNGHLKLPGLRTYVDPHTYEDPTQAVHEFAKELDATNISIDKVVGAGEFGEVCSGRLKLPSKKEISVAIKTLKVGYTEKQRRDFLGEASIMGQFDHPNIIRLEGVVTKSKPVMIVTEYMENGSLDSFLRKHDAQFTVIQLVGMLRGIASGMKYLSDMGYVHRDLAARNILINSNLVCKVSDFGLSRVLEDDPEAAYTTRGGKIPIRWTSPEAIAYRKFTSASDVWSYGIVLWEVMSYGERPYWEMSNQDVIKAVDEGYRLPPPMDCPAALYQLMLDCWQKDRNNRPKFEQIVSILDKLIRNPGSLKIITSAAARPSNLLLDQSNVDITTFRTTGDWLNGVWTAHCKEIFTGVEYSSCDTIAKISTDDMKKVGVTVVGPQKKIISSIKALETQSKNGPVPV

[6] = target: T3, Ephrin type-B receptor 1 (Homo sapiens) (UniProt P54762); experiment: Inhibition of EphB1 at 0.1 uM; values are per cent of control
T3 sequence (whole entry): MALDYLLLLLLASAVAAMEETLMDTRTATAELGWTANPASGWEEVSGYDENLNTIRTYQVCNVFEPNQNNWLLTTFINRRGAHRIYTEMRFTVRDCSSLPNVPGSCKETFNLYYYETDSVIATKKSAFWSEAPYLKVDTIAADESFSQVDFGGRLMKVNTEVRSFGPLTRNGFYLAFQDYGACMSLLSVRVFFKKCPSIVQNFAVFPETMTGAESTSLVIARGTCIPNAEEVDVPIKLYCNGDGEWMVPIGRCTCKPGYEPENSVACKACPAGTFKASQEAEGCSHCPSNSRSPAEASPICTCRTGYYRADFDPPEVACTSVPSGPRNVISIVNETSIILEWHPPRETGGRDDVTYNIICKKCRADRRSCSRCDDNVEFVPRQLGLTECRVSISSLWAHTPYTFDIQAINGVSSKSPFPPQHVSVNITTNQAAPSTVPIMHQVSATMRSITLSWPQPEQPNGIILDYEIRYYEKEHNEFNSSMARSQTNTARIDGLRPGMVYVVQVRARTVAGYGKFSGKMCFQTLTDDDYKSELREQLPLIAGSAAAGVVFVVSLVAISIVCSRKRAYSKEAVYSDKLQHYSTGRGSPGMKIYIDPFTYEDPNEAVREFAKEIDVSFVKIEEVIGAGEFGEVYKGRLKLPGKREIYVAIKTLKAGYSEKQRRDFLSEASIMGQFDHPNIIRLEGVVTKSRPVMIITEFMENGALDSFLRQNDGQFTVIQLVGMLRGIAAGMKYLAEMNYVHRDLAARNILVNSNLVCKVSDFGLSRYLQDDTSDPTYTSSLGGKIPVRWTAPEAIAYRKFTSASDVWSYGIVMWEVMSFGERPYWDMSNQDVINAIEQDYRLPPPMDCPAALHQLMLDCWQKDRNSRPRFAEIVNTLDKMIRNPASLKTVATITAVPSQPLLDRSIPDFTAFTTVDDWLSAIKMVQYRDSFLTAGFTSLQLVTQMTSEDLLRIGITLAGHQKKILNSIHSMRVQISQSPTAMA

[7] = target: CDK6/cyclin D3 (Homo sapiens) (UniProt P30281+Q00534); experiment: Inhibition of CDK6/cyclin D3 at 0.1 uM; values are per cent of control

Sequence of Mitogen-activated protein kinase 14 (Homo sapiens) (Q16539 whole entry): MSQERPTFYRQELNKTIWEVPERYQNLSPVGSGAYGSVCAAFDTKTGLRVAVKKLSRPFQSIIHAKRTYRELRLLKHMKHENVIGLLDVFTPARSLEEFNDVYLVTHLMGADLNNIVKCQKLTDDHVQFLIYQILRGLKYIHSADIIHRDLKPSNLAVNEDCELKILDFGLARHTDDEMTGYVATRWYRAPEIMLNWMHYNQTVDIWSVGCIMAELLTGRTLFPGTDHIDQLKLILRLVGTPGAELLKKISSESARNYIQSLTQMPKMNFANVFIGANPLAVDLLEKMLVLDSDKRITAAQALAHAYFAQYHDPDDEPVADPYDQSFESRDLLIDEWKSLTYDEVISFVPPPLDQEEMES

Structure (SMILES) | inhibition [1] [%] | residual activity [2] [%] | inhibition [3] [%] | residual activity [4] [%] | residual activity [5] [%] | residual activity [6] [%] | residual activity [7] [%]
Cc1ccc2cc(-c3n[nH]c4ccc(NC5CCN(Cc6ccccc6)CC5)cc34)[nH]c2c1 | 97 | 45 | 91 | 43 | 81 | 73 | 80
Cc1ccc2cc(-c3n[nH]c4ccc(NC5CCNC5)cc34)[nH]c2c1 (centres undefined) | 99 | 15 | 2 | 18 | 89 | 29 | 70
